The source made the active and inactive calls. The calls are words filed in the database; no cut-off is given here.
Experiments:
[1] = Antiproliferative activity against human KB cells after 24 to 72 hrs by MTS assay; format: functional, cell-based
How it was run: (§1)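 Cells plated, then dosed 24 h later with compounds in DMSO (1% final; controls DMSO alone), exposed 24 or 72 h. Proliferation inhibition measured as previously reported (MTS/NADH reagent). IC50 from duplicate experiments over 0.5 nM–100 µM. KB grown in D-MEM with 10% fetal calf serum, penicillin, streptomycin, fungizone, 5% CO2; other lines in complete RPMI. EPC are quiescent Cyprinus carpio endothelial progenitor cells.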

[2] = Antiproliferative activity against human HL60 cells after 24 to 72 hrs by MTS assay; format: functional, cell-based; conditions: HL-60; how it was run: as §1
[3] = Antiproliferative activity against human MCF7 cells after 24 to 72 hrs by MTS assay; format: functional, cell-based
[4] = Antiproliferative activity against human HCT116 cells after 24 to 72 hrs by MTS assay; format: functional, cell-based; conditions: HCT-116
[5] = Antiproliferative activity against human PC3 cells after 24 to 72 hrs by MTS assay; format: functional, cell-based; conditions: PC-3
[6] = Antiproliferative activity against human SKOV3 cells after 24 to 72 hrs by MTS assay; format: functional, cell-based; conditions: SK-OV-3
[7] = Antiproliferative activity against human OVCAR8 cells after 24 to 72 hrs by MTS assay; format: functional, cell-based; conditions: OVCAR-8
[8] = Cytotoxicity against human HL60 cells assessed as reduction in cell viability after 24 hrs by MTS assay; format: functional, cell-based; conditions: HL-60, 24 h
[9] = test system: HL-60; assay: Induction of apoptosis in human HL60 cells assessed as necrotic/late apoptotic cells at 10 uM after 24 hrs by Annexin V/7AAD-dual staining based FACS analysis (reference value: 0.6 %); format: functional
How it was run: (§2)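 HL60 cells treated 24 h with EA (10 or 50 µM) or derivatives (5 µM); controls vehicle only. Annexin V/7-AAD staining, flow cytometry; cells classed as dead, necrotic/late apoptotic, intact or early apoptotic, as percentages.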

[10] = test system: KB; assay: Induction of necrosis in human KB cells assessed as increase in LDH release at 50 uM after 24 to 48 hrs by fluorescence assay; format: functional, cell-based
[11] = test system: HCT-116; assay: Induction of necrosis in human HCT116 cells assessed as increase in LDH release 50 uM after 24 to 48 hrs by fluorescence assay; format: functional, cell-based
[12] = test system: MRC5; assay: Induction of necrosis in human MRC5 SV2 cells assessed as increase in LDH release at 50 uM after 24 to 48 hrs by fluorescence assay; format: functional, cell-based
[13] = test system: HL-60; assay: Induction of apoptosis in human HL60 cells assessed as dead cells at 10 uM after 24 hrs by Annexin V/7AAD-dual staining based FACS analysis (reference value: 0.1 %); format: functional
[14] = test system: HL-60; assay: Induction of apoptosis in human HL60 cells assessed as dead cells at 50 uM after 24 hrs by Annexin V/7AAD-dual staining based FACS analysis (reference value: 0.1 %); format: functional
[15] = test system: HL-60; assay: Induction of apoptosis in human HL60 cells assessed as necrotic/late apoptotic cells at 50 uM after 24 hrs by Annexin V/7AAD-dual staining based FACS analysis (reference value: 0.6 %); format: functional; how it was run: as §2
[16] = test system: HL-60; assay: Induction of apoptosis in human HL60 cells assessed as intact cells at 10 uM after 24 hrs by Annexin V/7AAD-dual staining based FACS analysis (reference value: 91.6 %); format: functional; how it was run: as §2
[17] = test system: HL-60; assay: Induction of apoptosis in human HL60 cells assessed as intact cells at 50 uM after 24 hrs by Annexin V/7AAD-dual staining based FACS analysis (reference value: 91.6 %); format: functional; how it was run: as §2
[18] = test system: HL-60; assay: Induction of apoptosis in human HL60 cells assessed as early apoptotic cells at 10 uM after 24 hrs by Annexin V/7AAD-dual staining based FACS analysis (reference value: 7.7 %); format: functional; how it was run: as §2
[19] = test system: HL-60; assay: Induction of apoptosis in human HL60 cells assessed as early apoptotic cells at 50 uM after 24 hrs by Annexin V/7AAD-dual staining based FACS analysis (reference value: 7.7 %); format: functional; how it was run: as §2
[20] = test system: HL-60; assay: Induction of apoptosis in human HL60 cells assessed as intact cells at 10 to 50 uM after 24 hrs by Annexin V/7AAD-dual staining based FACS analysis; format: functional, cell-based; how it was run: as §2
[21] = test system: HL-60; assay: Induction of apoptosis in human HL60 cells assessed as early apoptotic cells at 10 to 50 uM after 24 hrs by Annexin V/7AAD-dual staining based FACS analysis; format: functional, cell-based; how it was run: as §2
[22] = Cell cycle arrest in human HL60 cells assessed as accumulation at G0/G1 phase at 2.5 uM after 24 hrs by propidium iodide-staining based FACS analysis (reference value: 43.5 %); format: functional; conditions: HL-60
How it was run: (§3)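 HL60 cells, 25,000 per well, exposed 24 and 48 h to 2.5 µM compounds; controls DMSO (1% final). Propidium iodide staining, flow cytometry; fractions in sub-G1, G0/G1, S and G2/M quantified.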

[23] = Cell cycle arrest in human HL60 cells assessed as accumulation at S phase at 2.5 uM after 24 hrs by propidium iodide-staining based FACS analysis (reference value: 48.9 %); format: functional; conditions: HL-60; how it was run: as §3
[24] = Cell cycle arrest in human HL60 cells assessed as accumulation at G2/M phase at 2.5 uM after 24 hrs by propidium iodide-staining based FACS analysis (reference value: 5.1 %); format: functional; conditions: HL-60; how it was run: as §3
[25] = Cell cycle arrest in human HL60 cells assessed as accumulation at sub G1 phase at 2.5 uM after 24 hrs by propidium iodide-staining based FACS analysis (reference value: 2.6 %); format: functional; conditions: HL-60; how it was run: as §3
[26] = Cell cycle arrest in human HL60 cells assessed as accumulation at G0/G1 phase at 2.5 uM after 48 hrs by propidium iodide-staining based FACS analysis (reference value: 43.8 %); format: functional; conditions: HL-60; how it was run: as §3
[27] = Cell cycle arrest in human HL60 cells assessed as accumulation at S phase at 2.5 uM after 48 hrs by propidium iodide-staining based FACS analysis (reference value: 52.6 %); format: functional; conditions: HL-60; how it was run: as §3
[28] = Cell cycle arrest in human HL60 cells assessed as accumulation at G2/M phase at 2.5 uM after 48 hrs by propidium iodide-staining based FACS analysis (reference value: 2.2 %); format: functional; conditions: HL-60; how it was run: as §3
[29] = Cell cycle arrest in human HL60 cells assessed as accumulation at sub G1 phase at 2.5 uM after 48 hrs by propidium iodide-staining based FACS analysis (reference value: 1.4 %); format: functional; conditions: HL-60; how it was run: as §3
[30] = test system: KB; assay: Selectivity index, ratio of IC50 for Cyprinus carpio EPC to IC50 for human KB cells
[31] = test system: HL-60; assay: Selectivity index, ratio of IC50 for Cyprinus carpio EPC to IC50 for human HL60 cells
[32] = Antiproliferative activity against Cyprinus carpio EPC after 24 to 72 hrs by MTS assay
[33] = test system: HL-60; assay: Antiproliferative activity against human HL60 cells at 50 uM after 24 hrs by viacount-reagent based FACS analysis
[34] = test system: HL-60; assay: Induction of apoptosis in human HL60 cells assessed as dead cells at 10 to 50 uM after 24 hrs by Annexin V/7AAD-dual staining based FACS analysis
[35] = test system: HL-60; assay: Induction of apoptosis in human HL60 cells assessed as necrotic/late apoptotic cells at 10 to 50 uM after 24 hrs by Annexin V/7AAD-dual staining based FACS analysis
[36] = test system: HL-60; assay: Induction of necrosis in human HL60 cells assessed as LDH release at 50 uM after 48 hrs by fluorescence assay; format: functional
[37] = test system: HL-60; assay: Induction of apoptosis in human HL60 cells assessed as caspase 3/7 activation at 50 nM preincubated for 24 hrs after 180 mins by fluorescence assay; format: functional, cell-based
How it was run: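 HL60 cells treated 24 h with EA (50 µM), derivatives (5 µM) or doxorubicin (50 nM, positive control), then caspase-3 activity assayed by fluorescence (ex 360, em 435 nm) at 0, 30, 60, 120 and 180 min. Rate from slope of linear phase, expressed as fold-activation over DMSO-treated HL60.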

Structure (SMILES): C=C(CC)C(=O)c1ccc(OCC(=O)O)c(Cl)c1Cl [ETHACRYNIC ACID]
- IC50 [1]: 11 µM
- IC50 [2]: 46 µM
- IC50 [3]: 41 µM
- IC50 [4]: 75 µM
- IC50 [5]: 75 µM
- IC50 [6]: > 100 µM
- IC50 [7]: 72 µM
- IC50 [8]: 38 µM
- Activity [9]: 0.9%
- Activity [10]: Active
- Activity [11]: Active
- Activity [12]: Active
- Activity [13]: 0.1%
- Activity [14]: 0%
- Activity [15]: 0.8%
- Activity [16]: 87.8%
- Activity [17]: 57.9%
- Activity [18]: 11.2%
- Activity [19]: 41.3%
- Activity [20]: Active
- Activity [21]: Active
- Activity [22]: 45.4%
- Activity [23]: 43.6%
- Activity [24]: 8.3%
- Activity [25]: 2.7%
- Activity [26]: 41.5%
- Activity [27]: 54.1%
- Activity [28]: 1.3%
- Activity [29]: 3.1%
- Ratio IC50 [30]: >9
- Ratio IC50 [31]: >2
- IC50 [32]: > 100 µM
- Activity [33]: Active
- Activity [34]: Active
- Activity [35]: Active

Structure (SMILES): CC1=CC(=O)c2ccccc2C1=O [MENADIONE]
- Activity [36]: <=60%

Structure (SMILES): COc1cccc2c1C(=O)c1c(O)c3c(c(O)c1C2=O)C[C@@](O)(C(=O)CO)C[C@@H]3O[C@H]1C[C@H](N)[C@H](O)[C@H](C)O1
- Activity [37]: Active

Reference: ChEMBL document CHEMBL3865827, “A novel class of ethacrynic acid derivatives as promising drug-like potent generation of anticancer agents with established mechanism of action” (Eur J Med Chem, 2016)
